# In ChEMBL document CHEMBL1212854, “The structure-activity relationships of A-ring-substituted aromathecin topoisomerase I inhibitors strongly support a camptothecin-like binding mode” (2010):
# Activity calls are given as the source filed them. No cut-off for these calls is given here.
# Experiments:
# [1] = system: MCF7; assay: Cytotoxicity against human MCF7 cells; format: functional
# In short: (§1)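 NCI 60-cell-line screen (eight solid-tumour subpanels plus leukemia). A one-dose pass at 10−5 M came first. Selected compounds were then run at five concentrations from 10−8 to 10−4 M. GI50 is the concentration giving 50% growth inhibition.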
# [2] = system: DU-145; assay: Cytotoxicity against human DU145 cells; format: functional; in short: as §1
# [3] = system: SN12C; assay: Cytotoxicity against human SN12C cells; format: functional; in short: as §1
# [4] = system: OVCAR-3; assay: Cytotoxicity against human OVCAR-3 cells; format: functional; in short: as §1
# [5] = system: UACC-62; assay: Cytotoxicity against human UACC62 cells; format: functional; in short: as §1
# [6] = system: SF-539; assay: Cytotoxicity against human SF539 cells; format: functional; in short: as §1
# [7] = system: HOP-62; assay: Cytotoxicity against human HOP62 cells; format: functional; in short: as §1
# [8] = target: T1, DNA topoisomerase 1 (Homo sapiens) (UniProt P11387); assay: Inhibition of human recombinant Top1-mediated DNA cleavage at 0.1 to 100 uM after 20 mins relative to camptothecin; design: scale not given: the % may be the effect or the level left
# T1 sequence (whole entry): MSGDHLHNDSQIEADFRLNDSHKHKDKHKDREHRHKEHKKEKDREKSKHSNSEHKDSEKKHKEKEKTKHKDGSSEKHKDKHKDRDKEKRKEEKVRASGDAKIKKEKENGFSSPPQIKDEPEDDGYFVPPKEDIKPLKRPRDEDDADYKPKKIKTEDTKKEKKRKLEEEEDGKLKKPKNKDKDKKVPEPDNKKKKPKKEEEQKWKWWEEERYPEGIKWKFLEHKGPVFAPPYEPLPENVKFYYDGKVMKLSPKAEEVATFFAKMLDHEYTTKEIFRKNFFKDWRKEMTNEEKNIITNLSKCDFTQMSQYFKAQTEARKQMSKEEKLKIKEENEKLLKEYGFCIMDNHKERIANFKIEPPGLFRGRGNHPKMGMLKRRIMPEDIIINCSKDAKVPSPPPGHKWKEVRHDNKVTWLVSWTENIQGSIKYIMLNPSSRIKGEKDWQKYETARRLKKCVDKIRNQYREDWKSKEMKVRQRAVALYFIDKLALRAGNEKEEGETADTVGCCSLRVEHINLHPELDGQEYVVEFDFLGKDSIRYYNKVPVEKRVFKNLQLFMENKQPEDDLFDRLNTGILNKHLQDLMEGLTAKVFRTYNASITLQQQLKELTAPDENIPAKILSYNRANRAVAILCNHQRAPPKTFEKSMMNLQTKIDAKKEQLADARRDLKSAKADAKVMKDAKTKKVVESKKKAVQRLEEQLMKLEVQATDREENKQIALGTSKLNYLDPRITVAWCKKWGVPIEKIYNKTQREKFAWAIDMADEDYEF
# In short: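 Human recombinant Top1 purified from baculovirus. Substrate is a 117-bp oligonucleotide, about 2 nM, 3′-end labelled with 32P-dGTP by Klenow fill-in. Stopped with 0.5% SDS, run on 20% denaturing PAGE and phosphorimaged. Cleavage graded 0 to +++ against 1 μM camptothecin.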
# [9] = system: HCT-116; assay: Cytotoxicity against human HCT116 cells; format: functional; in short: as §1
Activity [8],Compound,GI50 [1],GI50 [2],GI50 [3],GI50 [4],GI50 [5],GI50 [6],GI50 [7],GI50 [9]
50%,O=c1c2ccccc2cc2n1Cc1cc3ccccc3nc1-2 [ROSETTACIN],60.3 µM,> 100 µM,> 100 µM,> 100 µM,> 100 µM,> 100 µM,> 100 µM,57.3 µM
50%,O=c1c2ccccc2cc2n1Cc1c-2nc2cc3c(cc2c1CCCN1CCOCC1)OCCO3,0.06 µM,0.76 µM,1.13 µM,1.84 µM,1.15 µM,1.15 µM,0.54 µM,1.42 µM
50%,O=c1c2ccccc2cc2n1Cc1c-2nc2cc3c(cc2c1CNCCO)OCO3,0.28 µM,1.82 µM,1.91 µM,1.55 µM,0.47 µM,1.35 µM,0.66 µM,0.95 µM
50%,O=c1c2ccccc2cc2n1Cc1c-2nc2ccc(Cl)cc2c1CNCCO,0.23 µM,,10.2 µM,6.46 µM,2.04 µM,4.36 µM,7.24 µM,2.14 µM
50%,O=c1c2ccccc2cc2n1Cc1c-2nc2cc3c(cc2c1CCCn1ccnc1)OCCO3,0.19 µM,2.88 µM,12.6 µM,7.08 µM,0.93 µM,1.95 µM,0.57 µM,1.95 µM
Active,COc1cc2c3c(n(CCCN4CCOCC4)c(=O)c2cc1OC)-c1cc2c(cc1C3=O)OCO2 [INDOTECAN],0.37 µM,,,,0.03 µM,0.04 µM,,
75%,O=c1c2ccccc2cc2n1Cc1c-2nc2cccc(Cl)c2c1CNCCCn1ccnc1,0.55 µM,1.02 µM,6.03 µM,4.9 µM,7.24 µM,1.9 µM,2.51 µM,1.58 µM
inactive,COc1cc2nc3c(c(CNCCCn4ccnc4)c2cc1OC)Cn1c-3cc2ccccc2c1=O,,,,,,,,
50%,CN1CCN(Cc2c3c(nc4cc5c(cc24)OCO5)-c2cc4ccccc4c(=O)n2C3)CC1,0.38 µM,51.3 µM,2.34 µM,16.2 µM,1.62 µM,11.7 µM,17 µM,1.45 µM
inactive,CN1CCN(Cc2c3c(nc4cccc(Cl)c24)-c2cc4ccccc4c(=O)n2C3)CC1,1 µM,9.77 µM,13.8 µM,4.17 µM,15.5 µM,1.51 µM,1.86 µM,1.41 µM
inactive,COc1cc2nc3c(c(Cn4ccnc4)c2cc1OC)Cn1c-3cc2ccccc2c1=O,,,,,,,,
inactive,Cc1cc2c(CNCCCn3ccnc3)c3c(nc2cc1F)-c1cc2ccccc2c(=O)n1C3,2.21 µM,6.24 µM,1.8 µM,4.68 µM,> 100 µM,1.1 µM,36.7 µM,3.05 µM
50%,O=c1c2ccccc2cc2n1Cc1c-2nc2cc3c(cc2c1CNCCO)OCCO3,0.44 µM,2.04 µM,5.75 µM,1.95 µM,1.16 µM,4.26 µM,5.69 µM,2.63 µM
50%,O=c1c2ccccc2cc2n1Cc1c-2nc2cc3c(cc2c1CNCCCn1ccnc1)OCO3,0.48 µM,2.57 µM,5.89 µM,4.26 µM,3.39 µM,2.14 µM,5.01 µM,1.32 µM
50%,Cc1cc2c(CN3CCN(C)CC3)c3c(nc2cc1F)-c1cc2ccccc2c(=O)n1C3,1.8 µM,2.63 µM,16 µM,14.6 µM,16.2 µM,6.46 µM,20.1 µM,1.8 µM
0%,O=c1c2ccccc2cc2n1Cc1c-2nc2cc3c(cc2c1CCCNCCO)OCCO3,0.27 µM,1.02 µM,0.94 µM,1.84 µM,0.46 µM,0.49 µM,1.01 µM,0.82 µM
50%,CN(C)Cc1c2c(nc3cc4c(cc13)OCO4)-c1cc3ccccc3c(=O)n1C2,,,,,,,,
